Laboratory results: article PMC2933382 (Biochemistry, 2010)
Where two headings read alike, the source gives them in different places.

Tests used:
[1] = system: Aag-2 cells; type: cell-based, Aedes aegypti; conditions: for Incorporation of [3H]cholesterol: Fig. 4; for Incorporation of [3H]palmitic acid: Fig. 5
[2] = target: T1, AeSCP-2 wild-type (Aedes aegypti, UniProt Q86PR3); experiment: NBD-cholesterol binding to recombinant AeSCP-2; conditions: wt; 0.5 µM NBD-cholesterol, protein 0.01 to 10 µM; mean (standard deviation)
T1 sequence (Q86PR3 1-110): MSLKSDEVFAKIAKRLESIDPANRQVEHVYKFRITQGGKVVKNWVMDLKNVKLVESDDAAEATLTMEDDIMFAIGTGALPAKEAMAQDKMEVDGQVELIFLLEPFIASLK

[3] = target: AeSCP-2 F32A mutant (Aedes aegypti, UniProt Q86PR3, F32A); experiment: NBD-cholesterol binding to recombinant AeSCP-2 mutant
[4] = target: T2, AeSCP-2 W44E mutant (Aedes aegypti, UniProt Q86PR3, W44E); experiment: as above
[5] = target: AeSCP-2 F105A mutant (Aedes aegypti, UniProt Q86PR3, F105A); experiment: as above
[6] = target: T3, AeSCP-2 F32W mutant (Aedes aegypti, UniProt Q86PR3, F32W); experiment: as above; conditions: 0.5 µM NBD-cholesterol, protein 0.01 to 10 µM, mean (standard deviation)
[7] = target: T4, AeSCP-2 F9W/W44F mutant (Aedes aegypti, UniProt Q86PR3, F9W/W44F); experiment: as above
[8] = target: T5, AeSCP-2 F105W mutant (Aedes aegypti, UniProt Q86PR3, F105W); experiment: as above; conditions: 0.5 µM NBD-cholesterol, protein 0.01 to 10 µM, mean (standard deviation)
[9] = target: T6, AeSCP-2 M90L mutant (Aedes aegypti, UniProt Q86PR3, M90L); experiment: as above
[10] = target: T7, AeSCP-2 Y30A mutant (Aedes aegypti, UniProt Q86PR3, Y30A); experiment: as above
[11] = target: T8, AeSCP-2 (Aedes aegypti, UniProt Q86PR3); conditions: read-out: IC50 (suppression of NBD-cholesterol binding); cited from earlier work
T8 sequence (Q86PR3 1-110): T1 sequence (Q86PR3 1-110)

[12] = target: T9, wild type AeSCP-2 (Aedes aegypti, UniProt Q86PR3); type: binding; conditions: 50 µM SCPI; wild type AeSCP-2 at 10 µM; Fig. 6A
T9 sequence (Q86PR3 1-110): T1 sequence (Q86PR3 1-110)
In short: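 Intrinsic Trp (single residue, W44) fluorescence of purified recombinant native AeSCP-2, with and without SCP-2 inhibitor. Run in 100 µL of 50 mM Tris-HCl, pH 8.0, at 25 °C. Excitation at 280 nm; emission scanned 320–390 nm. Difference spectra were made by subtracting buffer and inhibitor-alone spectra.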

[13] = system: wild type AeSCP-2 denatured in 6.5 M guanidine hydrochloride; experiment: Intrinsic tryptophan fluorescence, denatured protein negative control; type: binding, Aedes aegypti; conditions: Fig. 6B
In short: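 Negative control: recombinant AeSCP-2 denatured in 6.5 M guanidine-HCl in 50 mM Tris-HCl, pH 7.4, scanned with and without inhibitor. Excitation at 280 nm; emission read 320–390 nm. Buffer and inhibitor-alone spectra were subtracted to give difference spectra.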

[14] = target: T6, AeSCP-2 M90L mutant; type: binding; conditions: Fig. 6D
[15] = target: T4, AeSCP-2 F9W/W44F mutant; type: binding; conditions: Fig. 6C
[16] = target: T5, AeSCP-2 F105W mutant; experiment: Ligand competition assay with NBD-cholesterol; type: binding
[17] = target: T8, AeSCP-2; experiment: Initial ligand competition assay; type: binding; conditions: Fig. 1; NBD-cholesterol 1.25 µM, competitive ligand 0.005 to 5 µM
[18] = target: T9, wild type AeSCP-2; experiment: Ligand competition assay with NBD-cholesterol; type: binding
[19] = within the lipid bilayer; cited from earlier work
[20] = target: T7, AeSCP-2 Y30A mutant; experiment: Ligand competition assay with NBD-cholesterol; type: binding
[21] = target: recombinant AeSCP-2; conditions: radiolabelled cholesterol; cited from earlier work
[22] = target: T3, AeSCP-2 F32W mutant; experiment: Ligand competition assay with NBD-cholesterol; type: binding
[23] = target: AeSCP-2 W44A mutant (Aedes aegypti, UniProt Q86PR3, W44A); experiment: Ligand competition assay with NBD-cholesterol; type: binding
[24] = target: T2, AeSCP-2 W44E mutant; experiment: Ligand competition assay with NBD-cholesterol; type: binding
[25] = target: T6, AeSCP-2 M90L mutant; experiment: Ligand competition assay with NBD-cholesterol; type: binding

[3H]C1C([3H])[C@@]2(C)C(=CC[C@H]3[C@@H]4CC[C@H]([C@H](C)CCCC(C)C)[C@@]4(C)CC[C@@H]32)C[C@H]1O (stereo partly shown) [[^3H]cholesterol, [1,2-^3H (N)]-cholesterol]
Incorporation of [3H]cholesterol ([1]; cells over-expressing AeSCP-2 mutants F32A, W44E, M90L, and F105A): did not increase | Incorporation of [3H]cholesterol ([1]; cells over-expressing wild type AeSCP-2 vs. empty vector): increased significantly

C[C@H](CNc1ccc([N+](=O)[O-])c2nonc12)[C@H]1CC[C@H]2[C@@H]3CC=C4C[C@@H](O)CC[C@]4(C)[C@H]3CC[C@]12C [NBD-cholesterol, 22-(N-(7-nitrobenz-2-oxa-1,3-diazol-4-yl)amino)-23,24-bisnor-5-cholen-3β-o]
Kd [2]: 340 nM | Fold of Kd change ([3]; F32A vs. wt): 18.71 | Kd ([3]; F32A, 0.5 µM NBD-cholesterol, protein 0.01 to 10 µM, mean (standard deviation)): 6360 nM | Fold of Kd change ([4]; W44E vs. wt): 12.35 | Kd ([4]; W44E, 0.5 µM NBD-cholesterol, protein 0.01 to 10 µM, mean (standard deviation)): 4200 nM | Fold of Kd change ([5]; F105A vs. wt): 3.38 | Kd ([5]; F105A, 0.5 µM NBD-cholesterol, protein 0.01 to 10 µM, mean (standard deviation)): 1150 nM | Kd [6]: 4940 nM | Fold of Kd change ([7]; F9W/W44F vs. wt): 2.68 | Kd ([7]; F9W/W44F, 0.5 µM NBD-cholesterol, protein 0.01 to 10 µM, mean (standard deviation)): 910 nM | Kd [8]: 1320 nM | Fold of Kd change ([9]; M90L vs. wt): 8.09 | Kd ([9]; M90L, 0.5 µM NBD-cholesterol, protein 0.01 to 10 µM, mean (standard deviation)): 2750 nM | Fold of Kd change ([10]; Y30A vs. wt): 0.73 | Kd ([10]; Y30A, 0.5 µM NBD-cholesterol, protein 0.01 to 10 µM, mean (standard deviation)): 250 nM

Br.CC(=O)Nc1ccc(Nc2nc(-c3ccc(Cl)c(Cl)c3)cs2)cc1 [SCPI-1, N-4-{[4-(3,4-dichlorophenyl)-1,3-thiazol-2-yl]amino}phenyl)aetamide hydrobromide]
IC50 [11]: < 400 nM

Br.CC(=O)Nc1ccc(Nc2nc(-c3ccc(Cl)c(Cl)c3)cs2)cc1 [SCPI-1]
Effect on tryptophan intrinsic fluorescence signal [12]: significant decrease | Quenching of tryptophan intrinsic fluorescence, denatured protein [13]: no significant quenching | Effect on tryptophan intrinsic fluorescence [14]: still quenched | Effect on tryptophan intrinsic fluorescence [15]: still quenched

COc1cccc(-n2sc3c(c2=S)-c2cc(Cl)ccc2NC3(C)C)c1 [SCPI-2, 8-chloro-2-(3-methoxyphenyl)-4,4-dimethyl-4,5-dihydroisothiazol[5,4-c]quinoline-1(2H)-thione]
Effect on tryptophan intrinsic fluorescence signal [12]: significant decrease | Quenching of tryptophan intrinsic fluorescence, denatured protein [13]: no significant quenching | Effect on tryptophan intrinsic fluorescence [14]: did not affect | Effect on tryptophan intrinsic fluorescence [15]: did not affect | IC50 [11]: < 400 nM

CC(C)CCC[C@@H](C)[C@H]1CC[C@H]2[C@@H]3CC=C4C[C@@H](O)CC[C@]4(C)[C@H]3CC[C@]12C [cholesterol]
EC50 [16]: 474 nM | Competition with NBD-cholesterol for binding to AeSCP-2 [17]: competed with the NBD-cholesterol for binding to AeSCP-2 in a dose-dependent fashion | EC50 [18]: 211 nM | Effect on tryptophan intrinsic fluorescence signal [12]: does not produce a quenching | flip-flop rate t1/2 [19]: 1 to 2 min | EC50 [20]: 282 nM | Kd [21]: 10 nM | EC50 [22]: 447 nM | EC50 [23]: 72 nM

[3H]C(CCCCCC)C([3H])CCCCCCCC(=O)O (stereo not shown) [[^3H]palmitic acid, [9,10-^3H]-palmitic acid]
Incorporation of [3H]palmitic acid ([1]; cells transfected with either empty or AeSCP-2 wild type expression vectors): no increase | Incorporation of [3H]palmitic acid ([1]; over-expression of AeSCP-2 mutants): did not affect

CC[C@H](CC[C@@H](C)[C@H]1CC[C@H]2[C@@H]3CC=C4C[C@@H](O)CC[C@]4(C)[C@H]3CC[C@]12C)C(C)C [β-sitosterol]
EC50 [16]: 83 nM | Competition with NBD-cholesterol for binding to AeSCP-2 [17]: also competed with NBD-cholesterol for binding to AeSCP-2 | EC50 [18]: 142 nM | EC50 [24]: 42 nM | EC50 [20]: 96 nM | EC50 [25]: 46 nM | EC50 [22]: 61 nM | EC50 [23]: 112 nM

CCCCCCCCCCCCCCCC(=O)O [palmitic acid]
EC50 [16]: 175 nM | Competition with NBD-cholesterol for binding to AeSCP-2 [17]: also competed with NBD-cholesterol for binding to AeSCP-2 | EC50 [18]: 348 nM | EC50 [24]: 75 nM | EC50 [20]: 100 nM | EC50 [25]: 127 nM | EC50 [22]: 398 nM | EC50 [23]: 127 nM

CC(C)CCC[C@@H](C)[C@H]1CC[C@H]2C3=CC=C4C[C@@H](O)CC[C@]4(C)[C@H]3CC[C@]12C [7-dehydrocholesterol]
Competition with NBD-cholesterol for binding to AeSCP-2 [17]: did not appear to compete
